Assay outcomes from PubChem.
Shown are actives, neighbours in structure and some others; about 2.6% of the full set was active somewhere.
ASAP1 inh: blocks human ASAP1-stimulated Arf1 GTP hydrolysis. Q9ULH1. GDP FP detection. inhibition, % at 16.5 µM. actives 0.19% (n = 360,000); in the data active = inhibition above about 25%
Target sequence (Q9ULH1 325-724 limits assumed): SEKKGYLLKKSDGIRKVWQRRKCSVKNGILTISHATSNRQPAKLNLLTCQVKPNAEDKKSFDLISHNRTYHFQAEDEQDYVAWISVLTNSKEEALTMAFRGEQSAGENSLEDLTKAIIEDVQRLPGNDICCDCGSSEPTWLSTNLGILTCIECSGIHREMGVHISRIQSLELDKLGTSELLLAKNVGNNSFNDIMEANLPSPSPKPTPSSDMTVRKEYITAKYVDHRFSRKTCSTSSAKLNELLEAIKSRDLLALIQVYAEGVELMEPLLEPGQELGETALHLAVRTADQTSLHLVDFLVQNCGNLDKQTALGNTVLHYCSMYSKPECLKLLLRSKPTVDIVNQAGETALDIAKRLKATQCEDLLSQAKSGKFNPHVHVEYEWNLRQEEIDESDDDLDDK
ARFGAP1 inhibitor: inhibits rat ARF GTPase activating protein 1 | Arfgap1-stimulated ARF1 GTP hydrolysis, GDP FP detection | AID 651572 | actives 0.26% (n = 360,000) | Q62848 | inhibition, % at 16.5 µM;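 active = inhibition above a per-plate limit, mean inhibition of low control wells plus 3 SD, cut at about 25% in these data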
Target sequence (Q62848 1-136 limits assumed): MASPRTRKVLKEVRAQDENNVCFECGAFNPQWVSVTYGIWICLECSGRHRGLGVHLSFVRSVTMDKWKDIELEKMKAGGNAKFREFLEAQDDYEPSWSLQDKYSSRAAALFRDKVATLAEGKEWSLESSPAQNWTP
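System: truncated rat Arfgap1 GAP domain / Medium: HEPES-based buffer, pH 7.5 / Also added: N-terminally truncated human ARF1-GTP substrate / Incubation: enzyme reaction 120 min at 25 °C after 20 min preincubation / Measured by: FP of antibody-bound GDP Alexa 633 tracer, ex 620/em 688 nm / Replicates: singlicate, each compound tested once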
SMARCA2 activ: activators of SMARCA2 function; MG213 cells, MMTV-luciferase reporter, dexamethasone, overnight; activation, % at 9.1 µM; actives 1% (n = 370,000); in the data active = activation above about 7.8%
esBAF inh: blocks esBAF chromatin remodeling in mouse ES cells | Bmi1-luciferase knock-in reporter, 24 h; 100% = twice the neutral-well signal | actives 2% (n = 350,000) | reporter increase, % at 12.5 µM; in the data active = activation above about 40%;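 also: a rise in the Bmi1 reporter signal indicates esBAF inhibition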
A number is an active result.

Screening Cc1cc(NC(=O)CSc2nc3c(c(=O)n2Cc2ccccc2)SC(C)C3)no1 (configuration not stated) returned ASAP1 inh inactive, ARFGAP1 inhibitor inactive, SMARCA2 activ inactive and esBAF inh 46.3.
`C#CCSc1nnc(-c2ccc(O)cc2)o1` gave ASAP1 inh inactive, ARFGAP1 inhibitor inactive, SMARCA2 activ inactive and esBAF inh 68.6.
`CNc1oc(-c2ccc(OCc3ccccc3)cc2)nc1C#N` gave ASAP1 inh inactive, ARFGAP1 inhibitor inactive, SMARCA2 activ inactive and esBAF inh 68.9.
CC(=O)c1cccc(NC(=O)Nc2ccc3c(c2)OCO3)c1 was read as ASAP1 inh inactive, ARFGAP1 inhibitor inactive, SMARCA2 activ inactive and esBAF inh 52.
Screening O=C(Nc1nc(=O)[nH]s1)c1ccccc1 returned ASAP1 inh inactive, ARFGAP1 inhibitor inactive and SMARCA2 activ inactive.
For Cc1ccsc1/C=N/Nc1ncc(Cl)cc1Cl the results were ASAP1 inh inactive, ARFGAP1 inhibitor inactive, SMARCA2 activ inactive and esBAF inh 55.1.
`CC(=O)c1ccc(NC(=O)CSc2nccn2CCc2ccccc2)cc1` gave ASAP1 inh inactive, ARFGAP1 inhibitor inactive, SMARCA2 activ inactive and esBAF inh 78.5.
Screening Cc1c(C(=O)N2CCc3ccccc32)oc2c1C(=O)CC(C)(C)C2 returned ASAP1 inh inactive, ARFGAP1 inhibitor inactive, SMARCA2 activ inactive and esBAF inh 52.5.
`CCc1ccc(CNc2ccc3c(c2)ncn3C(C)(C)C)cc1` gave ASAP1 inh inactive, ARFGAP1 inhibitor inactive, SMARCA2 activ inactive and esBAF inh 51.0.
`Cc1ccc2nc(Cl)c(/C=C/C(=O)c3ccco3)cc2c1` gave ASAP1 inh inactive, ARFGAP1 inhibitor inactive, SMARCA2 activ inactive and esBAF inh 50.
CCCNC(=O)N(C)C[C@@H]1Oc2ncc(-c3ccncc3)cc2C(=O)N([C@@H](C)CO)C[C@@H]1C was read as esBAF inh inactive.
`CN(C)c1ccc(C(=O)N=c2sccn2C)cc1[N+](=O)[O-]` gave ASAP1 inh inactive, ARFGAP1 inhibitor inactive, SMARCA2 activ inactive and esBAF inh 56.
O=C(COc1ccccc1Br)c1ccc2c(c1)OCO2 was read as ASAP1 inh inactive, ARFGAP1 inhibitor inactive, SMARCA2 activ inactive and esBAF inh 43.
C[C@@H]1CCCCO[C@H](CN(C)Cc2ccc(C(=O)O)cc2)[C@H](C)CN([C@H](C)CO)C(=O)c2cc(NC(=O)CCC(F)(F)F)ccc2O1 was read as esBAF inh inactive.
For CCCCC(=O)c1c(O)c2ccccc2oc1=O the results were ASAP1 inh inactive, ARFGAP1 inhibitor inactive, SMARCA2 activ inactive and esBAF inh 59.
Screening O=C(Nc1ccc(Cl)cc1)c1ccc2ncsc2c1 returned ASAP1 inh inactive, ARFGAP1 inhibitor inactive, SMARCA2 activ inactive and esBAF inh 65.
`C[C@@H]1CN([C@H](C)CO)C(=O)c2cc(NS(=O)(=O)c3ccccc3)ccc2O[C@@H](C)CCCCO[C@H]1CN(C)C(=O)Nc1ccc2c(c1)OCO2` gave esBAF inh inactive.
`C[C@@H]1CCCCO[C@H](CN(C)C)[C@@H](C)CN([C@@H](C)CO)C(=O)c2cc(NS(=O)(=O)c3ccccc3)ccc2O1` gave esBAF inh inactive.
For O=C(Nc1ccc2ccccc2c1)c1cc(F)c(F)cc1Cl the results were ASAP1 inh inactive, ARFGAP1 inhibitor inactive, SMARCA2 activ inactive and esBAF inh 78.
`C[C@H](CO)N1C[C@H](C)[C@@H](CN(C)C(=O)C2CCC2)Oc2cc(C#CCN(C)C)ccc2S1(=O)=O` gave esBAF inh inactive.
For Cn1ccsc1=NC(=O)c1ccc(Cl)cc1 the results were ASAP1 inh inactive, ARFGAP1 inhibitor inactive and SMARCA2 activ inactive.
Screening CN1CCN(c2ccc(Cl)cc2NC(=O)c2cccc(S(=O)(=O)N(C)C)c2)CC1 returned ASAP1 inh inactive, ARFGAP1 inhibitor inactive, SMARCA2 activ inactive and esBAF inh inactive.
Screening C/C(=C\c1ccc(N)cc1)c1nc2ccccc2[nH]1 returned ASAP1 inh inactive, ARFGAP1 inhibitor inactive, SMARCA2 activ inactive and esBAF inh 64.
For C[C@H]1CN([C@@H](C)CO)C(=O)c2cc(C#CC(C)(C)O)cnc2O[C@H]1CN(C)C(=O)c1ccccc1F the results were esBAF inh inactive.
Screening O=C(Nc1cccc(-c2cn3c(n2)SCC3)c1)c1ccc2c(c1)OCO2 returned ASAP1 inh inactive, ARFGAP1 inhibitor inactive, SMARCA2 activ inactive and esBAF inh 49.
`Cc1cccc(C=NOCCc2ccccc2)n1` gave ASAP1 inh inactive, ARFGAP1 inhibitor inactive, SMARCA2 activ inactive and esBAF inh 65.8.
Screening O=C(CSc1n[nH]c(-c2ccccc2)n1)N1CCCC1 returned ASAP1 inh inactive, ARFGAP1 inhibitor inactive, SMARCA2 activ inactive and esBAF inh inactive.
`c1ccc(-c2cnc(-c3ccccc3)nn2)cc1` gave ASAP1 inh inactive, ARFGAP1 inhibitor inactive, SMARCA2 activ 7.9 and esBAF inh inactive.
For CCC(=O)Nc1cccc(NC(=O)c2ccc3c(c2)OCCO3)c1 the results were ASAP1 inh inactive, ARFGAP1 inhibitor inactive, SMARCA2 activ inactive and esBAF inh 72.
For COc1ccccc1NC(=O)N1C[C@H](O)COC[C@H]2O[C@@H](CC(=O)NCc3ccccc3)CC[C@@H]21 the results were esBAF inh inactive.
Cc1nn(C)cc1/C=C/C(=O)c1cccs1 was read as ASAP1 inh inactive, ARFGAP1 inhibitor inactive, SMARCA2 activ inactive and esBAF inh 65.3.
`Cc1ccc2c(Cl)c(C(=O)Nc3cccnc3)sc2c1` gave ASAP1 inh inactive, ARFGAP1 inhibitor inactive, SMARCA2 activ inactive and esBAF inh 54.6.
Screening CCOC(=O)c1oc2cccc(OC(C)=O)c2c1C returned ASAP1 inh inactive, ARFGAP1 inhibitor inactive, SMARCA2 activ inactive and esBAF inh inconclusive.
Screening O=C(C1CC1)N1C[C@@H]2[C@H](c3ccccc31)[C@@H](CO)N2C(=O)c1cccc(F)c1 returned esBAF inh inactive.
For COCCN1C(=O)c2ccc(C(=O)Nc3nccs3)cc2C1=O the results were ASAP1 inh inactive, ARFGAP1 inhibitor inactive, SMARCA2 activ inactive and esBAF inh inactive.
`Cc1ccc(NC(=O)c2cnn(-c3ccccc3)c2NC(=O)c2ccco2)cc1C` gave esBAF inh 55.
For CO[C@@H]1CN(C)C(=O)c2cc(NC(=O)C3CC3)ccc2OC[C@H](C)N(CC2CCCC2)C[C@H]1C the results were esBAF inh inactive.
COc1ccc(C(=O)OCC(=O)c2c[nH]c3ccccc23)c(OC)c1 was read as ASAP1 inh inactive, ARFGAP1 inhibitor inactive, SMARCA2 activ inactive and esBAF inh 75.
Screening CC(=O)c1ccc(OC(C)c2nc3ccccc3s2)cc1 (configuration not stated) returned ASAP1 inh inactive, ARFGAP1 inhibitor inactive, SMARCA2 activ inactive and esBAF inh 53.
